{"source": "ChEMBL document CHEMBL1149392", "about": "“PTP-1B inhibitors: cyclopenta[d][1,2]-oxazine derivatives” (Bioorg Med Chem Lett, 2006)", "key": {"[1]": {"target": "T1, Tyrosine-protein phosphatase non-receptor type 1 (Homo sapiens) (UniProt P18031)", "T1 sequence (whole entry)": "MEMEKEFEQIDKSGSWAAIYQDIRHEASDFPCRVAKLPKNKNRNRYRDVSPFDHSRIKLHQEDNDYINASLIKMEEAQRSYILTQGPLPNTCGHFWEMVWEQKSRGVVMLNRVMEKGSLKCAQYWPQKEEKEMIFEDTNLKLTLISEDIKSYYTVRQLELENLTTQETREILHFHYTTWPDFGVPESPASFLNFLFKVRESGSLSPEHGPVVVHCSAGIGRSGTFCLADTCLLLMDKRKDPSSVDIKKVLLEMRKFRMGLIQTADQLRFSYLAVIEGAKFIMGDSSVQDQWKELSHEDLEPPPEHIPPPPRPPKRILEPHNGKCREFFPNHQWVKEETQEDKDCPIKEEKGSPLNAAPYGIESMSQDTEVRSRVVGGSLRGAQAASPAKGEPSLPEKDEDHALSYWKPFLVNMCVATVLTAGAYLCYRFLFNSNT", "assay": "Inhibitory activity against recombinant human PTP1B at 10 uM"}, "[2]": {"target": "Tyrosine-protein phosphatase YopH (Yersinia enterocolitica, UniProt P15273)", "sequence (P15273 whole entry)": "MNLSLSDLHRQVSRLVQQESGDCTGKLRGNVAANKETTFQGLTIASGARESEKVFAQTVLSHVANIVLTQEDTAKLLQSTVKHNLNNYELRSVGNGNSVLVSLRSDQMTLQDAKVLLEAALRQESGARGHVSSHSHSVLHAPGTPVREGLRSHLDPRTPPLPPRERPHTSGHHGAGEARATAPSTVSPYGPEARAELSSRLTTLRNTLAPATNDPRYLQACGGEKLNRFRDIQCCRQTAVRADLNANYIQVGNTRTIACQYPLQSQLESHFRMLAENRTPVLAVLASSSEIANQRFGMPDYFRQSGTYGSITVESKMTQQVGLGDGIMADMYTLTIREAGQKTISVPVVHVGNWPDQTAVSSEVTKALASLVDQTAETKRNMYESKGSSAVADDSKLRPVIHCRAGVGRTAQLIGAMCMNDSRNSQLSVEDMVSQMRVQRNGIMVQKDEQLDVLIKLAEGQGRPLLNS", "assay": "Inhibitory activity against YOP protein tyrosine phosphatase", "summary_of_the_method": "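Counter-screen against Yop phosphatase within a nine-phosphatase selectivity panel. Fluorescein diphosphate substrate at 20 μM, the same level as in the PTP-1B assay. Potency is reported as IC50 (μM).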"}, "[3]": {"target": "Serine/threonine-protein phosphatase PP1-gamma catalytic subunit (Homo sapiens, UniProt P36873)", "sequence (P36873 whole entry)": "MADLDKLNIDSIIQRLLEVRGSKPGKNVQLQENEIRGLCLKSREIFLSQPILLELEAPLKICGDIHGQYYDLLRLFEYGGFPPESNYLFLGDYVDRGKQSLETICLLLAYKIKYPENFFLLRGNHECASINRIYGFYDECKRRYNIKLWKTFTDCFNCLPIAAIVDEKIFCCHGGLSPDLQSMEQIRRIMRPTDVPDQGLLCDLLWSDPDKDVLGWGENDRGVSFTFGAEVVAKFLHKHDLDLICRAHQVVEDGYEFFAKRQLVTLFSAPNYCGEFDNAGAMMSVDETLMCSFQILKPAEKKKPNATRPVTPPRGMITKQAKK", "assay": "Inhibitory activity against Protein phosphatase 1", "summary_of_the_method": "(§1)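 Selectivity panel of nine phosphatases, each assayed with fluorescein diphosphate at the same concentration as in the PTP-1B assay (20 μM). IC50 values (μM) reported.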"}, "[4]": {"target": "T2, Receptor-type tyrosine-protein phosphatase C (Homo sapiens, UniProt P08575)", "T2 sequence (P08575 whole entry)": "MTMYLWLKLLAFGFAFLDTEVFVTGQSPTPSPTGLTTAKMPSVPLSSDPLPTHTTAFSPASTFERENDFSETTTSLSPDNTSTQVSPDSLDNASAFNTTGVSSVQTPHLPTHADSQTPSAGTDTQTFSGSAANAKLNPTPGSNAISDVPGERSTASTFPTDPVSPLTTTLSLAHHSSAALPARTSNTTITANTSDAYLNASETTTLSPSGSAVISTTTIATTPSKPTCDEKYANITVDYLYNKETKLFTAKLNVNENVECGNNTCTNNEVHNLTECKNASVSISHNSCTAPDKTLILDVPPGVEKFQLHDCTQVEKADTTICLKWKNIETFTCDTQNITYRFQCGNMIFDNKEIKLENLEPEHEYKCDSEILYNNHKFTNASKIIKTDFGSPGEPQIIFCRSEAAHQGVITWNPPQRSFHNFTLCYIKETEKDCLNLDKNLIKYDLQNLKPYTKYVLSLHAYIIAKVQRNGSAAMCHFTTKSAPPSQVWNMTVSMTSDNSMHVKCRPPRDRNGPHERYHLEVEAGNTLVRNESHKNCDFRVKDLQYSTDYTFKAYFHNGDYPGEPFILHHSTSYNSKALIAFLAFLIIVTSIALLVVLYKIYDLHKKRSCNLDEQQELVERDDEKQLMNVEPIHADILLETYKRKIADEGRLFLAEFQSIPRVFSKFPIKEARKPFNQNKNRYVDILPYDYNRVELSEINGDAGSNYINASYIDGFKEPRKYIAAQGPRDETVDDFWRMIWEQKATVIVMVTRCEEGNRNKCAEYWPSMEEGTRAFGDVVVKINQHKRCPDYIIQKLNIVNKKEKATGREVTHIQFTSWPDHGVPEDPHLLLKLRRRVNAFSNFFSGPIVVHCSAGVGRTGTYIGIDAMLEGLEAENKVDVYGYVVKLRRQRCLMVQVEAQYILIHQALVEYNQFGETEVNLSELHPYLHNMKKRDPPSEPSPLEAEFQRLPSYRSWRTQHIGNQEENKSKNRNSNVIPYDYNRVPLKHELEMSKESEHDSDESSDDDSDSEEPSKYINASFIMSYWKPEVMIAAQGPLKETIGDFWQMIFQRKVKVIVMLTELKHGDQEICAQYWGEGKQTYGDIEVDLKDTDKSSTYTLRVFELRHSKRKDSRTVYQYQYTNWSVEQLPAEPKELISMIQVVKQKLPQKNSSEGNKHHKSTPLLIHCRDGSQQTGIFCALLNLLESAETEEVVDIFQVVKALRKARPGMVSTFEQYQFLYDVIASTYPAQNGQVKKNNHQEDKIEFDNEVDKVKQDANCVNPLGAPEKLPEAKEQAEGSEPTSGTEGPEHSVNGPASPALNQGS", "assay": "Inhibitory activity against CD45 phosphatase", "summary_of_the_method": "as §1"}, "[5]": {"target": "Receptor-type tyrosine-protein phosphatase F (Homo sapiens, UniProt P10586)", "sequence (P10586 whole entry)": "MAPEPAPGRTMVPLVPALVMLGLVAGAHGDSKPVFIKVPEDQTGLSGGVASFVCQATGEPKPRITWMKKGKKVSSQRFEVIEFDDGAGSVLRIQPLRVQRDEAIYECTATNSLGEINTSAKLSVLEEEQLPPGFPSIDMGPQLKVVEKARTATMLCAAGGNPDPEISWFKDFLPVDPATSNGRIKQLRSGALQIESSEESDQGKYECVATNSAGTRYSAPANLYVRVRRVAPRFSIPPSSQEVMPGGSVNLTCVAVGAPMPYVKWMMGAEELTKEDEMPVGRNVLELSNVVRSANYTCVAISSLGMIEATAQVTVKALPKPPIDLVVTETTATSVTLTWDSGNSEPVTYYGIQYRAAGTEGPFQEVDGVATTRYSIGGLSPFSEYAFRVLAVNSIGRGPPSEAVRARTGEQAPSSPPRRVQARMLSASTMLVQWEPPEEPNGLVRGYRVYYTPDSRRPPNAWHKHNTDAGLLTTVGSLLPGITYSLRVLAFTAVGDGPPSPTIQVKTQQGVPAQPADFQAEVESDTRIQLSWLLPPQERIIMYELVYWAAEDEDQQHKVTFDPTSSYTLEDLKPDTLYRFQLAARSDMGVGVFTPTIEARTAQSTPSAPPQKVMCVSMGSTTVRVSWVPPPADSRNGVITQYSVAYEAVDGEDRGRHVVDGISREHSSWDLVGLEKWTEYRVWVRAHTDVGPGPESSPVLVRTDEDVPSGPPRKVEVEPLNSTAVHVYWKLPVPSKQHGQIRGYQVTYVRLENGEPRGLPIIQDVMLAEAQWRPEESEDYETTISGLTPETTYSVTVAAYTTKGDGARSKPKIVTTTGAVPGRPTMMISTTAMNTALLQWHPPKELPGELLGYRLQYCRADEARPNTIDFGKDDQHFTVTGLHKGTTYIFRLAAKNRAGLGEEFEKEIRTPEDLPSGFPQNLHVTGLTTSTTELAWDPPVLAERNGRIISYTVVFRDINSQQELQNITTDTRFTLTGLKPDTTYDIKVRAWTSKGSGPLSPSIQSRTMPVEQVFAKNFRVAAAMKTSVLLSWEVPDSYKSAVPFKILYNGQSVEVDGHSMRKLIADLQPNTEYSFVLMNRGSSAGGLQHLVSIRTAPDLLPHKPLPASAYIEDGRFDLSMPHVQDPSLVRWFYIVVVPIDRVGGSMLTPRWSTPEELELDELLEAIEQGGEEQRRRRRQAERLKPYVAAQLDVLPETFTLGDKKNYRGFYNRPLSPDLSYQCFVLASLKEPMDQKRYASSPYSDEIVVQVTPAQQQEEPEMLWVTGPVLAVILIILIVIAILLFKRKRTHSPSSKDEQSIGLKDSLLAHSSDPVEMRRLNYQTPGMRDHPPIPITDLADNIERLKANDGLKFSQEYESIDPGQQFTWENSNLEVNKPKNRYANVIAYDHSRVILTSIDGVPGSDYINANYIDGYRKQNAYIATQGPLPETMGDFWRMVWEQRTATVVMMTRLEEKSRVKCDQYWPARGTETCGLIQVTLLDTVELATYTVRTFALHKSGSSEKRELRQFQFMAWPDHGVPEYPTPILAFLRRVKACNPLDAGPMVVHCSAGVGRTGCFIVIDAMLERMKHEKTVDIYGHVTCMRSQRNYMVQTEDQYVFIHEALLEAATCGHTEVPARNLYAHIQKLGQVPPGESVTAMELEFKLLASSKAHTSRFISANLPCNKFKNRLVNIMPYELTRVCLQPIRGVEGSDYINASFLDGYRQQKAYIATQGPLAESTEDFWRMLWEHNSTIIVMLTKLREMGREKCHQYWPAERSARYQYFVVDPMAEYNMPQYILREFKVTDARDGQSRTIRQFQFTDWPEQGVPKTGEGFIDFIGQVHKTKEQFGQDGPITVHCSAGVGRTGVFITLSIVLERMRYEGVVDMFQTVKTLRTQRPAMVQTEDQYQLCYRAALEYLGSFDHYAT", "assay": "Inhibitory activity against LAR protein tyrosine phosphatase", "summary_of_the_method": "as §1"}, "[6]": {"target": "T3, M-phase inducer phosphatase 1 (Homo sapiens, UniProt P30304)", "T3 sequence (P30304 whole entry)": "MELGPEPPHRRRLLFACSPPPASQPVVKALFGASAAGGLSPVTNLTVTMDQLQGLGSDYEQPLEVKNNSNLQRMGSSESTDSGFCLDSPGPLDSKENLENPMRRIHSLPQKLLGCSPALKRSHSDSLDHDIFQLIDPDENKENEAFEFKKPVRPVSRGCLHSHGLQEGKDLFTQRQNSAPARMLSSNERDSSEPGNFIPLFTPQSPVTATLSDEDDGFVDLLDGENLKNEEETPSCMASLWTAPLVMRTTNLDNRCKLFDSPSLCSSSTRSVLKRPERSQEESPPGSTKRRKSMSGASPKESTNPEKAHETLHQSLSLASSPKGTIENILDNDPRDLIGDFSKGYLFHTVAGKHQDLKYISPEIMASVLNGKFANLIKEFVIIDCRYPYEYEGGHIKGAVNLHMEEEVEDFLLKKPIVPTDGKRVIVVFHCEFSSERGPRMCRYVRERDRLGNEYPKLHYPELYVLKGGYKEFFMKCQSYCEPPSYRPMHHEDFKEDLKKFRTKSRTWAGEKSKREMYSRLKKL", "assay": "Inhibitory activity against cdc25A phosphatase", "summary_of_the_method": "as §1"}, "[7]": {"target": "T4, M-phase inducer phosphatase 3 (Homo sapiens, UniProt P30307)", "T4 sequence (P30307 whole entry)": "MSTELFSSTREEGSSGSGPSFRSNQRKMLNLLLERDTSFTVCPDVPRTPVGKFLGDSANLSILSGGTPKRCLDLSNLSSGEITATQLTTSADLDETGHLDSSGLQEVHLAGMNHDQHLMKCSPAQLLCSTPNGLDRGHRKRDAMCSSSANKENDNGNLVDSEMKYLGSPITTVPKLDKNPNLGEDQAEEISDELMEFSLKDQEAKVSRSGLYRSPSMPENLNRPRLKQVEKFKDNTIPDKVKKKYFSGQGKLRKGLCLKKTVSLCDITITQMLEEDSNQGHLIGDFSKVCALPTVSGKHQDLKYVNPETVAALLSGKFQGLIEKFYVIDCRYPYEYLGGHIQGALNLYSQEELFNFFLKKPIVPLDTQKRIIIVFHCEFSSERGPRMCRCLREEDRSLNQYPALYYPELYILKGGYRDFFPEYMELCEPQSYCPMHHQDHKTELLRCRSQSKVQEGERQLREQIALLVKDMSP", "assay": "Inhibitory activity against cdc25C phosphatase", "summary_of_the_method": "as §1"}}, "data": [{"smiles": "CCCCCCCCCCCCCCc1ccc(C(=O)c2ccc3c(-c4ccc(OCC(=O)O)cc4)nocc2-3)cc1", "values": [{"measurement": "inhibition", "setting": "[1]", "result": 101, "unit": "%"}, {"measurement": "IC50", "setting": "[2]", "result": 0.55, "unit": "µM"}, {"measurement": "IC50", "setting": "[3]", "result": 0.22, "unit": "µM"}, {"measurement": "IC50", "setting": "[4]", "result": 0.15, "unit": "µM"}, {"measurement": "IC50", "setting": "[5]", "result": 0.69, "unit": "µM"}, {"measurement": "IC50", "setting": "[6]", "result": 1.33, "unit": "µM"}, {"measurement": "IC50", "setting": "[7]", "result": 2.27, "unit": "µM"}]}, {"smiles": "COc1ccc(C(=O)c2ccc3c(-c4ccc(OCC(=O)O)cc4)nocc2-3)cc1", "values": [{"measurement": "inhibition", "setting": "[1]", "result": 81.5, "unit": "%"}, {"measurement": "IC50", "setting": "[2]", "result": 5.71, "unit": "µM"}, {"measurement": "IC50", "setting": "[3]", "result": 35.2, "unit": "µM"}, {"measurement": "IC50", "setting": "[4]", "result": 28.8, "unit": "µM"}, {"measurement": "IC50", "setting": "[5]", "result": 61.7, "unit": "µM"}, {"measurement": "IC50", "setting": "[6]", "result": 73.3, "unit": "µM"}, {"measurement": "IC50", "setting": "[7]", "result": 61.7, "unit": "µM"}]}, {"smiles": "NCc1ccc(C(=O)c2ccc3c(-c4ccc(OCC(=O)O)cc4)nocc2-3)cc1", "values": [{"measurement": "inhibition", "setting": "[1]", "result": 97.2, "unit": "%"}, {"measurement": "IC50", "setting": "[2]", "result": 1.19, "unit": "µM"}, {"measurement": "IC50", "setting": "[3]", "result": 1.3, "unit": "µM"}, {"measurement": "IC50", "setting": "[4]", "result": 1.23, "unit": "µM"}, {"measurement": "IC50", "setting": "[5]", "result": "> 10", "unit": "µM"}, {"measurement": "IC50", "setting": "[6]", "result": 10, "unit": "µM"}, {"measurement": "IC50", "setting": "[7]", "result": "> 10", "unit": "µM"}]}]}
